5HT1a antag = human 5-HT1a receptor antagonists, primary screen, cell-based, CHO, Ga15 NFAT-bla reporter. CHO 5-HT1a Ga15 NFAT-bla reporter, antagonist mode. inhibition, % at 10 µM. 62,000 compounds, 0.68% hits. AID 612, 2007;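 active means inhibition above the mean of all tested compounds plus 3 SD, cut at about 43% in these data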;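 further: receptor stimulated by 5-CT agonist at 100 nM near EC80; beta-lactamase reporter measured by ratiometric fluorescence of a cleavable substrate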
Target sequence (P08908 whole entry, looked up): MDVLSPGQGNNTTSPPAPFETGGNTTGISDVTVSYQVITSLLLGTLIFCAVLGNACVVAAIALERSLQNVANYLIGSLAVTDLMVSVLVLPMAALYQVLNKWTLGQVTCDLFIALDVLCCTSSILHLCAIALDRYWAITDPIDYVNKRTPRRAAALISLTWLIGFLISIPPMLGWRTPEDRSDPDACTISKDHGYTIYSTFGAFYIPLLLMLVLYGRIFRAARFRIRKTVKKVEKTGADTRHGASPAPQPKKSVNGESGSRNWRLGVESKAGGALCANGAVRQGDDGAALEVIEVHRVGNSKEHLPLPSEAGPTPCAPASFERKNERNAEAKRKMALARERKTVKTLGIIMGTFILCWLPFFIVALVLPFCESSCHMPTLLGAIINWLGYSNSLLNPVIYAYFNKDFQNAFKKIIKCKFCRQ
5HT1a ag = human 5-HT1a receptor agonists, primary screen, cell-based, CHO, Ga15 NFAT-bla reporter | CHO 5-HT1a Ga15 NFAT-bla reporter, FRET ratio; 0% basal, 100% maximal reference agonist | 65,000 compounds, 0.56% hits | AID 567, 2006 | 5-hydroxytryptamine receptor 1A (Homo sapiens), P08908 | activation, % at 10 µM;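 active means activation above the screen-wide mean activation plus 3 SD, cut at about 19% in these data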;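 further: 0% = DMSO wells and 100% = 5-CT at EC100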
5HT1E antag = 5-HT1E receptor antagonists, primary screen, cell-based, HTS; 5-hydroxytryptamine receptor 1E (Homo sapiens), P28566; CHO 5-HT1E Ga15 NFAT-bla reporter, FRET, antagonist; inhibition, % at 6 µM; 65,000 compounds, 0.99% hits; AID 571, 2007;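 active means inhibition above a set limit, the mean inhibition across every tested compound plus 3 SD, cut at about 29% in these data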;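 further: signal is the 460 over 535 nm emission ratio of beta-lactamase substrate; 0% = agonist plus DMSO wells and 100% = wells without agonist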
HTR1E agonist = 5-HT1E receptor agonists, primary screen, cell-based, HTS; 5-hydroxytryptamine receptor 1E (Homo sapiens), P28566; CHO 5-HT1E Ga15 NFAT-bla reporter, FRET; 0% DMSO wells, 100% control agonist wells; activation, % at 6 µM; 65,000 compounds, 0.69% hits; AID 574, 2007;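 active means activation above a set limit, the screen-wide mean activation plus 3 SD, cut at about 8.5% in these data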;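 further: 100% = positive control agonist at 1 µM giving full maximal response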
S1P3 ag = human S1P3 receptor agonists, primary screen, cell-based, primary and confirmation, NFAT-BLA reporter; 60,000 compounds, 0.1% hits; S1P3 NFAT-BLA reporter cells, agonism, FRET ratio; relative to 1 µM S1P, basal subtracted; Sphingosine 1-phosphate receptor 3 (Homo sapiens), Q99500; AID 373, 2006; activation, % at 4.5 µM;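 active means activation above the screen-wide mean plus 3 SD, cut at about 4.5% in these data, passing the limit was not always enough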
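material = human S1P3 NFAT-BLA reporter CHO cells | schedule = 4 h compound at 37 °C, 2 h substrate at RT | measured by = fluorescent BLA substrate, ex 405 nm, em 460/535 nm ratio | controls = 1 µM S1P reference | replication = primary once, confirmation triplicate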
S1P1 ag pot = S1P1 agonists and agonism potentiators, primary screen, cell-based, primary and confirmation screens, CRE-bla reporter; S1P1 CRE-bla cells, forskolin, beta-lactamase FRET, potentiator mode; S1P1 agonist co-added at EC20, 2 nM; 100% = saturating reference agonist, 0% = basal; Sphingosine 1-phosphate receptor 1 (Homo sapiens), P21453; 56,000 compounds, 0.57% hits; AID 449, 2006; activation, % at 9.5 µM;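 active means activation above a cutoff set at the mean activation of all tested compounds plus 3 SD, cut at about 54% in these data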;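 further: forskolin at 4 µM as EC80 and the EC20 agonist is SEW2871; 100% = SEW2871 at its EC100 plus forskolin at EC80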
* = called active by the depositor; . = not tested or not shown. Only some compounds are listed: those with a hit (about 3% of all), similar ones and a draw of the others.

SMILES	5HT1a antag	5HT1a ag	5HT1E antag	HTR1E agonist	S1P3 ag	S1P1 ag pot
O=C1CSC(c2ccccc2F)N1c1cc(Cl)ccc1O (configuration not stated)	8.0	-1.5	30.4*	-0.7	-0.5	7.6
CCCc1cc(C(=O)N2CCN(C(c3ccccc3)c3ccccc3)CC2)no1	6.6	-0.4	5.1	-0.5	-1.0	66.3
Cc1ccc(OCCn2c(C)c(/C=N/n3cnnc3)c3ccccc32)cc1	1.3	0.9	44.3*	0.2	-0.1	-3.9
Fc1ccccc1N1CCN(c2ncnc3[nH]ncc23)CC1	-8.0	309.9*	4.9	-0.6	0.0	27.1
CCC(=O)Oc1ccc2c(C)cc(=O)oc2c1C	6.2	65.0*	6.3	-0.2	-2.1	-1.4
O=C1NCCCC1C(=O)Nc1ccccn1 (configuration not stated)	-13.9	-1.4	-6.5	0.9	-0.6	-22.3
COc1ccc(Cl)cc1-c1nc(-c2ccc(NC(=O)c3ccncc3)cc2)no1	-8.4	-2.5	0.0	0.2	-0.1	26.4
CCCOc1ccccc1Cn1c(=O)oc2ccc(C)cc21	43.8*	-2.1	14.0	-1.4	.	.
COc1ccc(CNC(=O)c2ccc3c(c2)N(C)C(=O)CS3=O)cc1 (configuration not stated)	7.4	-2.3	1.3	0.6	-0.9	-7.3
Cc1ccc(S(=O)(=O)Nc2cccc3ncccc23)s1	64.2*	-3.2	81.0*	0.8	0.4	53.0
COCCOC(=O)c1c(C)nc(SCC(=O)Nc2ccc(OC)cc2)c(C#N)c1-c1ccco1	.	5.3	34.0*	-0.1	-1.1	2.8
COC(=O)c1ccc(NC(=O)CSc2nnc(COc3ccccc3)n2C)cc1	-0.1	-1.5	-6.6	-0.1	-0.8	.
O=C(Cn1nc(Cc2ccncc2)c2ccccc2c1=O)N1CCc2ccccc2C1	-5.0	0.3	-3.2	0.4	0.0	-1.4
COc1ccc2nc(SCc3nc(N)nc(Nc4ccccc4)n3)[nH]c2c1	5.5	4.6	39.7*	1.5	0.6	-68.7
CCOc1cc(-c2nnc(-c3ccco3)o2)cc(OCC)c1OCC	-8.3	-2.4	4.1	0.9	-0.6	-17.6
COc1ccccc1N1CCN(CCCNC(=O)Nc2ccccc2C)CC1	82.3*	-0.3	8.6	2.7	.	.
CCn1cc(C(=O)NCc2ccc(C)o2)c2cc(OC)c(OC)cc2c1=O	10.4	0.7	29.0*	-0.6	-0.4	-37.9
COC(=O)c1cnn2c(C)c(Cc3cccc(F)c3)c(C)nc12	-8.4	2.7	29.9*	1.0	-0.9	-13.1
CC1c2[nH]c3ccccc3c2CCN1C(=O)Nc1ccccc1 (configuration not stated)	30.1	-3.2	5.0	0.6	0.0	14.6
c1coc(CNc2ncnc3nc[nH]c23)c1	-200.0	-2.2	-10.8	1.1	-0.3	1.8
Cc1cccc(NC(=O)C2CCCN(c3nc(C)cc(C)n3)C2)c1 (configuration not stated)	-2.0	0.3	-5.7	13.2*	-0.1	-9.6
COC(=O)CCCCC(=O)C1C(=O)CC(C)(C)C(C(=O)OC)C1=O (configuration not stated)	4.4	24.0*	-1.6	1.5	-0.4	.
O=c1c2cc(N3CCOCC3)ccc2[nH]c(=S)n1CCCN1CCCCC1	-5.8	-0.5	16.1	0.4	.	.
Cc1cc(C)n(Cc2ccc(C(=O)NCCC3=CCCCC3)o2)n1	.	65.1*	4.9	-0.8	-1.3	3.1
CC(NC(=O)Nc1nnc(C(F)(F)F)s1)N1C(=O)C2C3C=CC(C3)C2C1=O (configuration not stated)	-0.7	-3.4	-1.8	-0.6	-0.6	-29.1
SMILES	5HT1a antag	5HT1a ag	5HT1E antag	HTR1E agonist	S1P3 ag	S1P1 ag pot
O=C(Cc1cccs1)Nc1nc2ccccc2s1	18.3	64.5*	-7.9	1.3	-0.9	4.8
Cc1cc(C(=O)N2CCN(C(c3ccccc3)c3ccccc3)CC2)no1	-3.8	0.7	-2.1	-0.8	4.7	69.4*
COc1ccc(NC(=O)C2CCCN2C(=O)OCc2ccccc2)c(OC)c1 (configuration not stated)	4.3	-2.9	-3.3	0.2	-0.6	-55.7
CC(=O)N(CC1CCCO1)c1nnc(-c2cnccn2)s1 (configuration not stated)	10.2	-3.0	-3.3	-0.5	-0.3	3.5
COc1ccccc1N1CCN(CCCC(=O)c2ccc(F)cc2)CC1	92.6*	4.4	11.2	3.0	-1.7	-10.4
COc1cccc(CN(Cc2ccco2)C(c2ccc(F)cc2)c2nnnn2C(C)(C)C)c1 (configuration not stated)	45.7*	-2.8	1.3	-1.1	-1.7	-10.3
N#Cc1c(-c2ccco2)cc(-c2cccnc2)nc1N	0.2	-0.1	37.6*	-0.1	0.6	-74.0
CNC(=O)CSc1nnc(-c2ccco2)n1-c1ccccc1OC	-8.3	-3.5	-2.8	0.8	-0.1	-11.1
Fc1ccc2[nH]c3c(N4CCN(c5ccccc5)CC4)ncnc3c2c1	.	3.6	22.9	0.9	-6.1	106.0*
CC(C)n1nnnc1SCC(=O)N1CCOCC1	9.8	0.7	2.9	0.2	0.3	6.9
Cc1ccc2c(c1)-c1c(cnn1CC(=O)Nc1ccccc1N1CCN(C)CC1)CO2	9.7	0.1	8.5	0.1	-0.4	-11.9
CC1(C)CC(=O)C(C=Nc2ccccc2)=C(O)C1	19.0	-4.1	16.5	-1.7	-1.4	-9.1
CCOC(=O)CSc1nc2c(sc(=S)n2Cc2ccco2)c(=O)n1-c1ccc(F)cc1	50.2*	0.5	11.2	0.3	.	.
CCOC(=O)c1ccc(-n2c(=S)sc3c(=O)[nH]c(C)nc32)cc1	-5.1	0.8	-2.3	-0.6	.	.
N#Cc1cn(-c2ccccc2)nc1-c1ccccc1	29.4	-3.1	33.8*	-0.8	-1.4	10.3
CCOC(=O)c1ccoc1CSCc1ccc(C(=O)OC)o1	1.8	0.1	6.8	-0.3	-0.2	19.9

Compound activity deposited in PubChem BioAssay by The Scripps Research Institute Molecular Screening Center.
